Where a SMILES comes first, the peptide text is derived from it. [ ]: non-standard residue; d: D form. Nle = CCCC[C@H](N)C(=O)O
Tests used:
Proteasome [1] = assay: Inhibitory concentration against 20S proteasome chymotrypsin-like activity; format: subcellular
L1210 = assay: Inhibitory concentration of the compound was determined against L1210 cells; format: functional, cell-based; settings: Mus musculus
Method in brief: (§1)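 MTT read-out on cultured cells (murine leukemia L1210, melanoma B16, normal melanocyte Mel-A), scoring growth inhibition as either a cytostatic or a cytotoxic effect.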

B16 = assay: Inhibitory concentration of the compound was determined against melanoma B16 cells; format: functional, cell-based; settings: Mus musculus; method in brief: as §1
Mel-A (Mus musculus) = assay: Inhibitory concentration of the compound was determined against melanocyte Mel-A cells
[2] = molecular target: T1, Calpain-1 catalytic subunit (Homo sapiens, UniProt P07384); assay: Inhibitory concentration against Calpain I activity
T1 sequence (P07384 whole entry): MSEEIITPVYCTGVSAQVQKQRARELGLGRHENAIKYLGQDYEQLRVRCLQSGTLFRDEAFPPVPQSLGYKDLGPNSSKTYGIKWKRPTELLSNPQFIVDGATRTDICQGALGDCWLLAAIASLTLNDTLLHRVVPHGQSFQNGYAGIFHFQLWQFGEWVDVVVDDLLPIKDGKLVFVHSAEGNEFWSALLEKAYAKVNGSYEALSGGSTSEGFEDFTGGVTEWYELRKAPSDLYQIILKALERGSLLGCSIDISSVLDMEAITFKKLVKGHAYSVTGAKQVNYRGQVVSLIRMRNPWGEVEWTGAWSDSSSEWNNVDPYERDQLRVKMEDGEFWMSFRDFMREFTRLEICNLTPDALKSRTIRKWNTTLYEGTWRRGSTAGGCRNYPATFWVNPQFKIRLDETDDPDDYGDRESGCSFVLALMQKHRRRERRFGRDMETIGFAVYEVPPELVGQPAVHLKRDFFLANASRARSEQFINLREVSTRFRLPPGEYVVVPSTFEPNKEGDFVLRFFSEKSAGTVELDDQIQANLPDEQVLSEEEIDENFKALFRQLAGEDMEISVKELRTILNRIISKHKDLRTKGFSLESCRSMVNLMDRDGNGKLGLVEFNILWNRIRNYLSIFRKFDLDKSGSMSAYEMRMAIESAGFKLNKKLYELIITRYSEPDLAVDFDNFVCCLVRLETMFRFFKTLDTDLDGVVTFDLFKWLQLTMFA

Cathepsin B = Cathepsin B (Homo sapiens, UniProt P07858); assay: (§2) Inhibitory concentration against Cathepsin B activity; format: functional
[3] = Inhibitory concentration against peptidyl-glutamyl peptide hydrolase activity
Proteasome [4] = assay: Inhibitory effect on 20S proteasome chymotrypsin-like activity; format: subcellular
[5] = as §2

| Structure (SMILES) | IC50 (Proteasome [1]) | IC50 (L1210) | IC50 (B16) | IC50 (Mel-A (Mus musculus)) | IC50 [2] | IC50 (Cathepsin B) | IC50 [3] | IC50 (Proteasome [4]) | IC50 [5] |
| --- | --- | --- | --- | --- | --- | --- | --- | --- | --- |
| CC(C)CN(NC(=O)OCc1ccccc1)C(=O)CN(Cc1ccccc1)/N=C/c1ccccc1B(O)O | > 1000 µM | 27.9 µM | 65.5 µM | 45.1 µM | – | – | – | – | – |
| CC(C)CN(CC(=O)N(Cc1ccccc1)NC(=O)OCc1ccccc1)/N=C/c1ccccc1B(O)O | > 1000 µM | 18.4 µM | 33.5 µM | 25.1 µM | – | – | – | – | – |
| CC(C)CN(NC(=O)CN(Cc1ccccc1)/N=C/c1cccc(B(O)O)c1)c1cnccn1 | 500 µM | > 80 µM | > 80 µM | 16.3 µM | – | – | – | – | – |
| CC(C)CN(CC(=O)N(Cc1ccccc1)NC(=O)OCc1ccccc1)/N=C/c1cccc(B(O)O)c1 | > 1000 µM | 16.9 µM | 20.5 µM | 19.9 µM | – | – | – | – | – |
| CC(C)CN(CC(=O)N(CC(C)C)NC(=O)OCc1ccccc1)NC(=O)CBr | > 1000 µM | 6.5 µM | 1.3 µM | 3.3 µM | – | – | – | – | – |
| CC(C)CN(CC(=O)N(Cc1cccnc1)NC(=O)OCc1ccccc1)/N=C/c1cccc(B(O)O)c1 | 350 µM | 41.6 µM | 21.1 µM | 40.3 µM | – | – | – | – | – |
| CC(C)CN(CC(=O)N(CC(C)C)NC(=O)OCc1ccccc1)NC(=O)CNNC(=O)CBr | > 1000 µM | 7.6 µM | 2.5 µM | 2.3 µM | – | – | – | – | – |
| CC(C)CN(NC(=O)OCc1ccccc1)C(=O)CN(Cc1ccccc1)/N=C/c1cccc(B(O)O)c1 | 53 µM | 16.2 µM | 20.4 µM | 18.4 µM | > 1000 µM | > 1000 µM | – | – | – |
| CC(C)CN(NC(=O)CN(Cc1ccccc1)NC(=O)CBr)C(=O)OCc1ccccc1 | > 1000 µM | 0.6 µM | 0.7 µM | – | – | – | – | – | – |
| CC(C)CN(NC(=O)OCc1ccccc1)C(=O)CN(Cc1cccnc1)/N=C/c1cccc(B(O)O)c1 | > 1000 µM | 75 µM | 74.9 µM | 60.9 µM | – | – | – | – | – |
| CC(C)CN(CC(=O)NN(Cc1ccccc1)c1cnccn1)/N=C/c1cccc(B(O)O)c1 | > 1000 µM | > 80 µM | > 80 µM | 33.7 µM | – | – | – | – | – |
| CC(C)CN(NC(=O)OCc1ccccc1)C(=O)CN(Cc1ccccc1)NC(=O)CBr | > 1000 µM | 1.3 µM | 1.4 µM | 1.8 µM | – | – | – | – | – |
| CC(C)CN(NC(=O)OCc1ccccc1)C(=O)CN(Cc1ccccc1)/N=C/c1ccc(B(O)O)cc1 | > 1000 µM | 14.7 µM | 32.6 µM | 39.3 µM | – | – | – | – | – |
| CC(C)CN(CC(=O)N(CC(C)C)NC(=O)OCc1ccccc1)/N=C/c1cccc(B(O)O)c1 | 91 µM | 21.2 µM | 53.9 µM | – | – | – | – | – | – |
| CC(C)CN(CC(=O)N(CC(C)C)NCC(=O)OCc1ccccc1)NC(=O)CBr | > 1000 µM | 5 µM | 2.2 µM | 4.5 µM | – | – | – | – | – |
| CC(C)CN(NC(=O)OCc1ccccc1)C(=O)CN(Cc1ccccc1)NCc1cccc(Br)c1 | > 1000 µM | 30 µM | > 80 µM | – | – | – | – | – | – |
| CC(C)CN(CC(=O)NN(Cc1ccccc1)c1cnccn1)NC(=O)CBr | > 1000 µM | 24.1 µM | 11.4 µM | 14.8 µM | – | – | – | – | – |
| CC(C)CN(CC(=O)N(CC(C)C)NC(=O)OCc1ccccc1)/N=C/c1ccccc1B(O)O | 50 µM | 16.2 µM | 26.3 µM | 17.3 µM | > 1000 µM | > 1000 µM | – | – | – |
| CCCC[C@@H](C=O)NC(=O)[C@H](CC(C)C)NC(=O)[C@H](CC(C)C)NC(C)=O (Ac-Leu-Leu-[Nle]-aldehyde) | – | 3 µM | 14.5 µM | – | 1 µM | – | 45 µM | 15 µM | 12 µM |

Reference: ChEMBL document CHEMBL1139495, “Retro hydrazino-azapeptoids as peptidomimetics of proteasome inhibitors” (J Med Chem, 2005)
